Results published in PubChem BioAssay AID704 (The Scripps Research Institute Molecular Screening Center, 2007).
The whole screen tested about 97,000 compounds, of which about 770 (0.79%) were called active.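 The calls were made as follows: active = inhibition above the screen-wide mean plus 3 SD (cut at about 35% in these data); inactive = the rest.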 What follows is part of a selection rich in actives, with near analogues and random picks from the rest.

Molecular target: Protein Rev (Human immunodeficiency virus type 1 group M subtype B (isolate WMJ22)) (UniProt P05866)
Assay: disruptors of Rev peptide-RRE RNA complex – biochemical, FRET, protein-RNA interaction, primary screen (AID 704);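 also: 0% = median DMSO wells and 100% = median Neomycin B control wells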
Details: Rev peptide-RRE RNA binding, at 8 µM, hits give high values
Procedure, shortened: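 Assay system: Rev peptide and RRE RNA, both fluorescently labelled; times: 5 min preincubation and 15 min binding, 25 °C; detection: FRET, ex 480 nm, em 540 and 671 nm; read-out basis: % inhibition from 671/540 nm acceptor-to-donor ratio, scaled between controls; benchmarks: DMSO low control, neomycin B high control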

Sequence of Protein Rev (Human immunodeficiency virus type 1 group M subtype B (isolate WMJ22)) (P05866 whole entry, looked up): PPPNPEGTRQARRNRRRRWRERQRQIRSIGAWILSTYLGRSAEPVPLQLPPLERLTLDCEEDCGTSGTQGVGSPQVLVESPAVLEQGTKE

inhibition, inactive:
CC1CCN(C(=O)CN(c2ccc(Oc3ccccc3)cc2)S(C)(=O)=O)CC1 2.29%
CCC(c1nnnn1C(C)(C)C)N(Cc1cc2cccc(C)c2n2nnnc12)C1CCCC1 (stereo not drawn) 7.78%
COC(=O)C1=C(C)Nc2ncnn2C1c1ccco1 (stereo not drawn) 3.56%
CC(CO)N1CCS(=O)(=O)CC1 (stereo not drawn) 4.13%
Cc1ccc(-n2nc3cc(C)c(NC(=O)c4cccnc4)cc3n2)cc1 6.32%
Cc1ccc(-n2c(C)cc(/C=N/Nc3ccc([N+](=O)[O-])cn3)c2C)c(C)c1 31.5%
O=C(CC12CC3CC(CC(C3)C1)C2)Nc1ccc2c(c1)COC2=O 11.5%
CCOc1ccc(C(CCc2ccccc2)NC(=O)c2ccc(OC)c(OC)c2)cc1OCC (stereo not drawn) -1.68%
Cc1cccc(C)c1N1CCN(S(=O)(=O)N2CCOCC2)CC1 8.84%
COc1nc(NC2CCCCC2)nc(N2CCCCCC2)n1 2.85%
CC(CN1CCOCC1)c1ccccc1 (stereo not drawn) 10.4%
COc1ccccc1NC(=O)C1=C(C)NC2=C(C(=O)CCC2)C1c1ccc(C)o1 (stereo not drawn) -3.73%
N#C/C(=C(/O)Cc1cccc2ccccc12)c1nc2ccccc2s1 3.55%
Cc1nc(-c2ccccc2)sc1-c1nc(-c2ccccc2)ncc1S(=O)(=O)c1ccccc1 2.59%
COc1ccc(C2CC(c3ccc(C)cc3)Nc3nc(N)nn32)cc1 (stereo not drawn) 3.26%
CC1CN(c2nc(-c3ccccc3)nnc2-c2ccccc2)CC(C)O1 (stereo not drawn) 8.23%
COCCCNCC(=O)Nc1sc(C)c(C)c1C(=O)OC 1.88%
CCN(CC)C(=O)CSc1nnc(C2CCCCC2)o1 -0.19%
Cc1ccc(C)c(NC(=O)C2Cc3ccccc3CN2C(=O)OCc2ccccc2)c1 (stereo not drawn) 15.4%
O=C(Cc1c[nH]c2ccccc12)OCCOC(=O)Cc1c[nH]c2ccccc12 3.26%
O=c1cc(C(F)(F)F)[nH]c(=O)n1C1CCCCC1 8.66%
C=C(Cl)COC(=O)C1C2C=CC(C2)C1C(=O)O (stereo not drawn) 3.94%
Cc1cccc(NC(=O)CSc2nc3c(c(=O)[nH]2)CCCC3)c1C 5.45%
COc1ccccc1C(c1nnnn1C(C)(C)C)N1CCN(Cc2ccccc2)CC1 (stereo not drawn) 5.48%
Cc1c(C#N)c(NC(=O)c2ccccc2)n(Cc2ccccc2)c1C 2.3%
CC(=O)Nc1ccc(OCC(O)CN2CCN(c3ccccc3Cl)CC2)cc1 (stereo not drawn) -0.14%
COc1cccc(OC)c1C(=O)Nc1ccc(N2CCCCC2)cc1 4.3%
CCOC(=O)c1sc(C)c2c1NC(C)(c1cccc3ccccc13)NC2=O (stereo not drawn) 18.2%
O=C1c2ccccc2C(=O)c2c1cccc2N1CCN(Cc2ccccc2)CC1 10.8%
Cc1[nH]c2ccccc2c1C(=O)COC(=O)C(C)C 2.32%
CC(=O)Oc1ccc(NC(=O)CCC2CCCCC2)c(C(=O)O)c1 -1.47%
CCOC(=O)c1c(NC(=S)NC(=O)c2ccco2)sc2c1CCCC2 0.19%
CCOC(=O)c1sc(NC(=O)c2ccncc2)nc1C 4.33%
COc1ccc(CCNC(=S)NC(=O)/C=C/c2ccc(C)cc2)cc1OC -2.76%
C=CCc1ccc(OCCOc2cccc(/C=N/n3cnnc3)c2)c(OC)c1 -0.22%
CN(C)CCNC(=O)Nc1cccc(Cl)c1Cl 2.97%
CS(=O)(=O)n1nc(-c2ccccc2)nc1NCc1ccco1 7.66%
Cc1[nH]n(-c2ccccc2)c(=O)c1CCOC(=O)c1ccc(C(F)(F)F)cc1 3.64%
CCN(CC)c1ccc(/C=N/Nc2nc(C)cc(=O)[nH]2)cc1 15.3%
Cc1ccc(-c2nnc(-n3nnc4ccccc43)c3ccccc23)cc1 -4.36%
CCOC(=O)c1[nH]c2ccc(C)cc2c1N=C(C)N(C)C 7.68%
N#CC1=C(N)C(C#N)(C#N)[C@H](c2ccsc2)[C@H]2COCC=C12 35.5%
O=C(/C=C/c1cc2c(cc1Br)OCO2)NCc1ccc(Cl)cc1 7.84%
Clc1ccc(-n2nnnc2CN2CCCCC2)cc1Cl 1.19%
COC(=O)c1sccc1-n1cccc1C(=O)C(=O)N1CCCCC1 4.4%
CCOC(=O)c1cc(NC(=O)c2ccc(Cl)cc2)c(=O)oc1-c1ccccc1 10.3%
CCOc1ccc(CN(Cc2ccco2)S(=O)(=O)c2ccc(-n3cnnn3)c(OC)c2)cc1 18.6%
O=C(c1ccc2c(c1)OCO2)N1CCOCC1 2.74%
COC(=O)C1=C(C)NC(=O)NC1/C=C/c1ccccc1 (stereo not drawn) 7.27%
CCCCSc1[nH]c(=O)c(C(=O)OCC)cc1C#N 0.71%
OC(COCCC12CC3CC(CC(C3)C1)C2)CN1CCCCC1 (stereo not drawn) -1.79%
CCOC(=O)CSc1nc2c(sc(=S)n2CCc2ccccc2)c(=O)n1Cc1ccco1 7.11%
CCS(=O)(=O)Nc1ccc(C2=NN(S(=O)(=O)c3ccc(F)cc3)C(c3ccco3)C2)cc1 (stereo not drawn) 3.07%
Cc1cc2c(c(=O)n1Cc1ccco1)C(c1ccccc1)C(C#N)=C(N)O2 (stereo not drawn) 7.8%
CC1=NN(Cc2ccccc2)C(=O)/C1=C/c1ccc(N(C)C)cc1 13.1%
CC(=O)Nc1ccc(S(=O)(=O)N2CCN(C(=O)c3ccccc3F)CC2)cc1 4.25%
CCOc1ccc(NC(=O)N(CC(C)C)CC(C)C)cc1 7.89%
CC(C)=C1SC(N2CCN(c3cccc(C)c3)CC2)=NC1=O 3.88%
COc1cc(C(=O)OC(C)C(=O)NCC2CCCCC2)cc(NC(=O)c2ccco2)c1OC (stereo not drawn) -0.95%
CCOCN(C(=O)Cn1c(C(C)O)nc2ccccc21)c1c(C)cccc1CC (stereo not drawn) 2.37%
CCCNC(=O)CN(Cc1ccccc1F)S(=O)(=O)c1ccc(C)cc1 8.11%
Cn1c(SCC(=O)N2CCCc3ccccc32)nc2ccccc2c1=O 3.69%
CCc1nnc(NC(=O)c2cccs2)s1 7.76%
O=C(C1=C(O)C(=O)N(Cc2ccccc2)C1c1ccco1)c1ccco1 (stereo not drawn) 0.29%

inhibition, active:
CCOC(=O)c1c(NC(=S)Nc2ccccc2)sc2c1CCN(C)C2 103% [fluorescence artefact?]
CN(C)CCCn1c(N)c(C#N)c2nc(C#N)c(C#N)nc21 44.4%
COC(=O)C1=C(C)NC2=C(C(=O)c3ccccc32)C1c1ccc(-c2ccc(C(=O)O)cc2)o1 (stereo not drawn) 41.7%
COc1cc(/C=C(\C#N)c2nc3c(s2)CC(C)CC3)ccc1O (stereo not drawn) 66%
Cc1ccc(S(=O)(=O)C(C#N)c2nc3ccccc3nc2N2CCCC2)cc1C (stereo not drawn) 80% [fluorescence artefact?]
Cc1c(-c2ccccc2)cn2c1-c1ccc(C)n1CC2 47.1%
Oc1ccc2ccc3cccc[n+]3c2c1 120% [fluorescence artefact?]
CN(c1ccccc1)c1ccc(/C=c2\s/c(=C(/C#N)C(=O)C(C)(C)C)n(Cc3ccco3)c2=O)cc1 117% [fluorescence artefact?]
CS(=O)(=O)c1ccc2c(c1)SC1=NC(=O)/C(=C/c3ccco3)C(=N)N12 36.1%
COc1ccc(C2C=C(c3ccc(Br)cc3)Nc3nc(NS(C)(=O)=O)nn32)cc1 (stereo not drawn) 83.2% [fluorescence artefact?]
Cc1cccc(COc2ccccc2/C=N/Nc2ccc([N+](=O)[O-])cc2)c1 64%
Cc1cccn2c(=O)c(/C=C3\SC(=S)N(CC(C)C)C3=O)c(NCCCOC(C)C)nc12 73.4%
Oc1ccc(-c2onc3ccc(Cl)cc23)cc1 47.9%
CN1/C(=C\C=C2\N=C(c3ccc(F)cc3)OC2=O)C(C)(C)c2ccccc21 48.7%
